CaV13 FRET inh: Disruptors of the CACNA1D IQ motif to Ca2+-dependent inactivation inhibitor domain association, primary screening, Förster resonance energy transfer in intact living … | AID 743397 | 0.098% of 340,000 active | inhibition, % at 12.3 µM | HEK cells, CFP/YFP FRET ICDI-IQ, plate reader, 10 min; percent FRET-ratio fall versus neutral wells;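 active means mean replicate inhibition of at least 30% and at least 1% of replicates passing that level; inconclusive means only one of the two criteria is met; inactive means neither criterion is met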;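 further: 0% = median of the neutral control wells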
RanGTP-Imp inh: disruptors of Ran-importin-beta complex formation – biochemical, FRET, CFP-Ran, YFP-importin-beta, homogeneous, primary screen | AID 2216 | inhibition, % (test concentration not listed) | 1.1% of 300,000 active | cell-free CFP-Ran/YFP-importin-beta FRET ratio;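 active means more than half of the replicate wells show a fall in the fluorescence ratio signal beyond about 16%, limit read from the data, passing the limit was not always enough; inconclusive means exactly half of the replicate wells pass the set limit; inactive means fewer than half of replicates pass the limit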;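 further: 0% = DMSO wells and 100% = Ran loaded with GDP instead of GTP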
Runt-SMMHC FRET: Runt domain-CBFb-SMMHC interaction inhibition | 0.74% of 220,000 active | inhibition, % at 20 µM | Q01196+Q13951 | Cerulean-Runt/Venus-CBFb-SMMHC FRET ratio 530/480, 1 h;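 active means mean inhibition across duplicate retests at 20 µM reaching about 50%, limit read from the data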;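 further: 0% = DMSO wells and 100% = wells with excess untagged CBFb-SMMHC; inhibitors lower the FRET ratio by blocking Runt binding to CBFb-SMMHC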
Target sequence (Q01196 whole entry, looked up, the tested form may be a part): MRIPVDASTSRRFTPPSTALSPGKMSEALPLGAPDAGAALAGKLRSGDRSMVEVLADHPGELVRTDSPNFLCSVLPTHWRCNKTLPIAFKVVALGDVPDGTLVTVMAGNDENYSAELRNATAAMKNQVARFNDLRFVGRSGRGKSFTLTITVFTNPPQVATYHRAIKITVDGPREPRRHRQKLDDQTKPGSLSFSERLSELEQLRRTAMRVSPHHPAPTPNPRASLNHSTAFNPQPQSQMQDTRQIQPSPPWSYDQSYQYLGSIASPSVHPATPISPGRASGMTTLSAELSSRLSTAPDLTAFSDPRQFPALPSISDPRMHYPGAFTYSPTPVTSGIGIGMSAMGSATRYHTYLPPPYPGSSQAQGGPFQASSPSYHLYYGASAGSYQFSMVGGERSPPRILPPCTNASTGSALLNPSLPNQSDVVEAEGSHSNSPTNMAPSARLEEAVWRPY
Target sequence (Q13951 whole entry, looked up, the tested form may be a part): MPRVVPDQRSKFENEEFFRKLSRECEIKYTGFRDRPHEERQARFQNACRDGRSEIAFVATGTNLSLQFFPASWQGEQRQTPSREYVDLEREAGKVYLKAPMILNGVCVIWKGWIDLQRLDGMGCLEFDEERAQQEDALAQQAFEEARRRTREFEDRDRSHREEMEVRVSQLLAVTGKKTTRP
Runt-CBFb FRET: inhibitors of human RUNX1 Runt domain binding to CBFb; Cerulean-Runt/Venus-CBFb FRET ratio 530/480, 1 h; Q01196+Q13951; 0.46% of 220,000 active; inhibition, % at 20 µM;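 active means inhibition over about 50% at 20 µM in the single-dose screen, limit read from the data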;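 further: 0% = DMSO wells and 100% = excess unlabeled CBFb competitor control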
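Measured by: fluorescence energy transfer, 422 nm excitation, 530/480 nm emission; test system: Cerulean-tagged RUNX1 Runt domain (FRET donor) fusion protein; buffer or medium: Tris pH 7.5 buffer with BSA; compound: one dose, 20 µM compound, 1% DMSO; times: two 1 h room-temperature incubations shielded from light; benchmarks: unlabeled CBFb 5 µM, positive control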
* hit, by the source's call; ? = inconclusive; nt = no result given. Sampled rows, rich in hits. Any-hit rate of the full collection: about 1.2%.

SMILES	CaV13 FRET inh	RanGTP-Imp inh	Runt-SMMHC FRET	Runt-CBFb FRET
CC(C)(C)C(=O)O/N=C1\CCS(=O)(=O)c2sccc21	-4.2	-3.2	1.1	-0.3
COc1cccc(/C=N/NC(=O)c2ccc3nc[nH]c3c2)c1O	-4.8	6.0	6.2	4.0
COc1ccc(N=c2oc3cc(O)ccc3cc2C(=O)NCC2CCCO2)c(OC)c1 (centres undefined)	21.1	176.0*	41.4	11.2
CCOC(=O)N1CCC(NC(=O)CCc2nc(-c3ccccc3F)no2)CC1	-7.3	nt	3.6	-0.9
COc1cc2cc(C(=O)N3CCN(Cc4ccc5c(c4)OCO5)CC3)c(=O)oc2cc1OC	-12.9	6.4	54.7*	27.8
COc1ccc(C2C3=C(CC(C)(C)CC3=O)Nc3c2c(=O)[nH]c(=O)n3Cc2ccccc2)cc1 (centres undefined)	2.4	83.7*	40.3	101.7*
O=c1ccc2cc(O)c(O)cc2o1	-1.7	80.7*	72.6*	4.5
CCOc1ccc(S(=O)(=O)N2CCN(C(=S)NCc3ccco3)CC2)cc1	-4.2	3.6	5.8	10.0
Cc1ccc(C(=O)N2CCc3ccccc32)cc1C	-4.5	nt	nt	nt
CCN(CC)CCN1C(=O)C(=O)/C(=C(/O)c2cccc(OC)c2)C1c1ccccn1 (centres undefined)	-3.8	42.7*	-5.1	1.4
C#CCOc1ccc(C2C3=C(CCCC3=O)N(CC(=O)O)C3=C2C(=O)CCC3)cc1Br	9.3	116.9*	nt	nt
CCCCn1nc(NC(=O)c2cccs2)c2cc3ccccc3nc21	-8.0	73.5*	63.4*	25.6
OCCc1c[nH]c2cc(F)ccc12	-4.8	-1.6	nt	nt
CN(C)c1ncnc2c1ncn2C1CCCO1 (centres undefined)	-5.7	nt	nt	nt
C/C(N)=C(/C#N)C(=O)CSc1nc2ccccc2c(=O)n1CCCOC(C)C	-14.4	2.6	-0.8	-3.9
N#Cc1sc2nc(-c3cccs3)cc(-c3ccc(F)cc3)c2c1N	-7.9	-17.5	-95.1	-35.4
Cc1cccn2c(=O)c3cc(S(=O)(=O)c4ccccc4)c(=N)n(Cc4ccco4)c3nc12	-13.9	93.2*	nt	nt
COc1cc(C2C(C#N)=C(N)Oc3cc(O)ccc32)cc2c1OCO2 (centres undefined)	nt	41.5*	41.0	11.1
NC(=O)c1cc([N+](=O)[O-])ccc1NCc1cccnc1	41.9*	3.2	-3.2	-1.9
OCCCc1nc2n(n1)C(c1ccccc1Cl)C=C(c1cccs1)N2 (centres undefined)	nt	34.0*	77.6*	19.3
Cc1c(NC(=O)c2ccco2)cccc1C(=O)NN1C(=O)c2ccccc2C1=O	-17.8	3.6	-2.9	0.7
CN(C(=O)c1ccc(OC2CCN(C(=O)c3cccnc3)CC2)cc1)C1CCCCC1	-9.4	-2.5	2.1	-1.2
COC(=O)c1ccc2nc(Nc3nc4ccc(F)cc4s3)sc2c1	-5.5	5.7	30.0	16.4
Cc1cc(C(=O)O)ccc1-c1ccc(/C=C2\NC(=O)N(Cc3ccc(F)cc3)C2=O)o1	-1.6	64.9*	80.3*	115.9*
COc1ccc(/C(O)=C/c2nc3ccccc3n(-c3ccccc3)c2=O)cc1	nt	46.7*	10.0	-78.2
SMILES	CaV13 FRET inh	RanGTP-Imp inh	Runt-SMMHC FRET	Runt-CBFb FRET
O=C(N/N=C/c1sc(=O)[nH]c1-[n+]1ccc2ccccc2c1)c1ccccc1[O-]	-5.8	24.1*	nt	nt
COCCNC(=O)c1cnn2c(C(F)F)cc(-c3ccccc3)nc12	-7.2	nt	0.8	27.4
COc1ccc(C2=NN(c3ccc(C=O)cc3)C(c3ccccc3)C2)cc1 (centres undefined)	nt	31.4*	nt	nt
Cc1cc(C)c2c(=O)n(CC(=O)N3CCC(Cc4ccccc4)CC3)sc2n1	nt	-4.2	50.4*	-14.9
CCOc1ccc2nc(NCCNC(=O)Nc3cccc(C)c3)c(C#N)cc2c1	-5.0	-1.8	38.3	88.0*
Fc1ccc(-c2cc3nc(-c4ccccc4)cc(N4CCN(CCN5CCOCC5)CC4)n3n2)cc1	-11.0	21.8*	10.9	3.9
CC(=O)OCc1nc2ccccc2s1	-4.2	?	1.0	-0.5
CCCc1nc2c(Cl)cc(C(F)(F)F)cn2c1Cc1ccc(OC)cc1C	-5.3	nt	nt	nt
COc1ccc2nc(-c3ccc(CN4CCC5(CC4)CNc4ccccc45)cc3)c(-c3ccccc3)nc2c1	-10.7	nt	nt	nt
CCCCNC(=O)C1CCN(S(=O)(=O)N2CCOCC2)CC1	-4.8	-1.1	-2.7	-1.0
O=C(c1ccc(Br)cc1)c1coc2ccc(O)cc12	-3.4	1.5	nt	nt
N#Cc1c2ccc(OCC(N)=O)cc2n2ccccc12	77.2*	55.0*	86.0*	19.9
CC1CCc2[nH]c3ccc(C(=O)O)cc3c2C1 (centres undefined)	-4.1	?	nt	nt
O=C(Cn1nnc2ccccc2c1=O)N[C@H](C(=O)O)c1ccccc1	-2.4	-0.5	0.2	0.4
Cc1ccc(/C=C2/SC(=O)NC2=S)o1	nt	nt	58.9*	26.4
COc1cccc2c(=O)c3cccc(N)c3[nH]c12	-2.2	127.2*	nt	-59.1
CCOC(=O)c1cc(C#N)c(SCC(=O)c2cc(C#N)c(SC)nc2C)nc1C	-12.6	19.8*	40.7	-10.5
CCC(C)[C@H](NC(=O)N1CCCCC1)C(=O)OC (some centres undefined)	-17.4	23.1*	-5.2	1.4
Cc1ccc(CNC(=O)/C(C#N)=C\c2ccc(N(C)C)cc2)cc1	nt	71.5*	61.3*	12.4
COc1cc(C2C3=C(CC(C)(C)CC3=O)N(C)C3=C2C(=O)CC(C)(C)C3)cc(Br)c1O	35.5*	?	nt	nt
COc1ccc(C(=O)NNC2=CC(=O)CC(C)(C)C2)cc1	-5.0	33.2*	1.6	3.2
CCOC(=O)C1CCCN(C(=O)c2ccc(C)cc2O)C1 (centres undefined)	-3.3	0.2	-6.9	1.3
CCN1CCN(c2cc(=O)n(-c3cc(Cl)ccc3C)c(=O)[nH]2)CC1	-3.8	72.0*	-1.5	0.1
O=C1OCCN1C(=O)[C@H]1[C@H](c2ccc(F)cc2)C(c2cccc(Cl)c2)=NN1c1ccc(Br)cc1	-8.4	nt	nt	nt
CC1(C)C2CCC1(C)C1(C2)NC(=O)c2ccccc2O1 (centres undefined)	-4.6	-1.2	-2.1	-2.9
SMILES	CaV13 FRET inh	RanGTP-Imp inh	Runt-SMMHC FRET	Runt-CBFb FRET
CCN(CC)c1nc2ccccc2nc1C(C#N)C(=O)NCCc1ccccc1 (centres undefined)	-5.5	51.7*	58.8*	34.1
Cc1ccc(-c2cc(-c3ccccc3)c3c(N)c(S(C)(=O)=O)sc3n2)cc1	-1.7	-4.2	89.0*	39.6
CCN(CC)CCN1C(=O)C(O)=C(C(=O)c2ccco2)C1c1ccccn1 (centres undefined)	-5.5	59.4*	9.7	8.8
N#Cc1c(-c2cccs2)cc(-c2cccs2)[nH]c1=O	-19.9	44.7*	80.2*	86.3*
Clc1ccc(CON/C=N/c2ncnc3sccc23)c(Cl)c1	nt	1.5	1.1	-1.7
Cc1ccc(S(=O)(=O)NC(=O)COc2ccccc2C(N)=O)cc1	-8.9	28.0*	-3.9	1.7
O=C(NCC1CCCO1)C1CCCN(S(=O)(=O)c2ccc(Cl)cc2)C1 (centres undefined)	-3.6	0.9	nt	nt
COc1ccc(NC(=O)CCCc2ccccc2)cc1OC	-7.9	-0.5	nt	nt
